# Assay results published in ChEMBL document CHEMBL3875220, “Development of new inhibitors for N-acylethanolamine-hydrolyzing acid amidase as promising tool against bladder cancer” (Bioorg Med Chem, 2017).
# pIC50: −log10 of the molar value. Active and inactive are the calls of the source. The rule behind the calls is not given here.
# Columns and labels:
# [1] = target: T1, N-acylethanolamine-hydrolyzing acid amidase (Homo sapiens) (UniProt Q02083); assay: Inhibition of NAAA in human RT112 cells assessed as increase in N-stearoylethanolamide level at 40 uM after 24 hrs by HPLC-MS/MS analysis; format: cell-based; details: RT-112
# T1 sequence (whole entry): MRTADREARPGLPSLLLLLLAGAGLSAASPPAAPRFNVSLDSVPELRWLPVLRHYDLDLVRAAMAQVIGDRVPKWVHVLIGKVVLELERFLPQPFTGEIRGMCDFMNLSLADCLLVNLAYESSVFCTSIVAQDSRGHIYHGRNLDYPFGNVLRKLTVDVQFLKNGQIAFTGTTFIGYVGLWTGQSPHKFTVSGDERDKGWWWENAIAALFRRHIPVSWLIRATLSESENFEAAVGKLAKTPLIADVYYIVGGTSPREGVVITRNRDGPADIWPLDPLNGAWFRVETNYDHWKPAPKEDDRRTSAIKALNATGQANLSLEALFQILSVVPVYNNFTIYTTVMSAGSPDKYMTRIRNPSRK
# Summary of the method: (§1)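 RT112 cells were treated with 40 µM inhibitor for 24 h. Cells and supernatant were pooled (1 ml) and spiked with d4-SEA and d4-LNEA internal standards. Protein was precipitated with cold acetone, and the supernatant was purified by SPE and stored at −80 °C. NAEs were quantified by LC-TripleTOF MS and reported in ng/ml as mean ± SD.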
# [2] = test system: HT-1376; assay: Antiproliferative activity against human HT-1376 cells after 72 hrs by MTT assay; format: functional, cell-based; details: HT-1376, 72 h
# Summary of the method: (§2)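 Human bladder cancer cells were kept in RPMI 1640 with 10% FBS and penicillin/streptomycin at 37 °C, 5% CO₂. They were seeded at 5 × 10³ cells/well and exposed to serial log dilutions from 100 to 0.1 µM for 72 h, with DMSO for controls. Read-out was MTT, with formazan dissolved in DMSO and read at 570 nm. IC50 was the concentration inhibiting 50% relative to untreated controls. Three or more experiments in triplicate; mean ± SD.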
# [3] = target: T1, N-acylethanolamine-hydrolyzing acid amidase (Homo sapiens); assay: (§3) Inhibition of recombinant human NAAA using PAMCA as substrate preincubated for 30 mins followed by substrate addition measured every 3 mins for 2.5 hrs by fluorescence HTS method
# Summary of the method: (§4)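 Human recombinant NAAA (25 ng, purity >95%) was used in 100 mM sodium acetate buffer and preincubated with inhibitor in DMSO for 30 min at room temperature. PAMCA was then added to a final 10 µM. Released 7-amino-4-methylcoumarin fluorescence was read at 460 nm every 3 min. […] Linearity was checked at 5–100 µM over 5 h.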
# [4] = target: T2, N-acylethanolamine-hydrolyzing acid amidase (Homo sapiens, UniProt Q02083); assay: as §3; summary of the method: as §4
# T2 sequence (Q02083 whole entry): T1 sequence (whole entry)
# [5] = Antiproliferative activity against human RT112 cells after 72 hrs by MTT assay; format: functional, cell-based; details: RT-112, 72 h; summary of the method: as §2
# [6] = Antiproliferative activity against human 5637 cells after 72 hrs by MTT assay; format: functional, cell-based; details: Homo sapiens, 5637, 72 h; summary of the method: as §2
# [7] = Antiproliferative activity against human RT4 cells after 72 hrs by MTT assay; format: functional, cell-based; details: RT-4, 72 h; summary of the method: as §2
# [8] = target: T1, N-acylethanolamine-hydrolyzing acid amidase (Homo sapiens); assay: Competitive inhibition of recombinant human NAAA at 100 uM in presence of varying levels of PAMCA as substrate preincubated for 30 mins followed by substrate addition measured every 3 mins for 2.5 hrs by Lineweaver-Burk plot analysis
# Summary of the method: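 Human recombinant NAAA was used with PAMCA as substrate at varying concentrations, using the fluorescence assay in acetate buffer. Vmax and KM were derived from Michaelis–Menten fits, and inhibition mode was assigned from Lineweaver–Burk plots of 1/V against 1/[PAMCA].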
# [9] = target: T1, N-acylethanolamine-hydrolyzing acid amidase (Homo sapiens); assay: Inhibition of NAAA in human RT112 cells assessed as increase in N-palmitoylethanolamide level at 40 uM after 24 hrs by HPLC-MS/MS analysis; format: cell-based; details: RT-112; summary of the method: as §1
# [10] = (§5) Anti-migratory activity against human RT112 cells at 40 nM after 24 hrs by wound healing assay relative to control; format: functional, RT-112
# Summary of the method: (§6)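 RT112 cells seeded at 5 × 10⁵ cells/well to give a sub-confluent monolayer, then scratched (~1 mm wide). Debris was removed and medium replaced with medium containing inhibitor at 40 nM, with DMSO only for controls. Phase-contrast images were taken at 0 and 24 h. Wound closure was calculated as the initial wound area minus the cell-free area remaining at 24 h. Three or more experiments in triplicate; mean ± SD; Student's t-test.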
# [11] = target: T1, N-acylethanolamine-hydrolyzing acid amidase (Homo sapiens); assay: Inhibition of NAAA in human RT112 cells assessed as increase in N-oleoylethanolamide level at 40 uM after 24 hrs by HPLC-MS/MS analysis; format: cell-based; details: RT-112; summary of the method: as §1
# [12] = target: T1, N-acylethanolamine-hydrolyzing acid amidase (Homo sapiens); assay: Inhibition of recombinant human NAAA at 5 to 100 uM using PAMCA as substrate preincubated for 30 mins followed by substrate addition measured every 3 mins for 5 hrs by fluorescence HTS method; summary of the method: as §4
# [13] = target: T1, N-acylethanolamine-hydrolyzing acid amidase (Homo sapiens); assay: Reversible inhibition of recombinant human NAAA at 50 to 100 uM preincubated for 20 mins followed by 20-fold dilution and PAMCA substrate addition by fluorescence HTS method
# Summary of the method: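 Reversibility test: human recombinant NAAA was incubated with inhibitor at 50 or 100 µM final for 20 min. The mixture was diluted twenty-fold and fresh inhibitor added (2.5–50 µM for the 50 µM series, 5–100 for the 100 µM series). The reaction was started with PAMCA and fluorescence was read. Activity was compared between the paired conditions.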
# [14] = test system: RT-112; assay: as §5; format: functional; summary of the method: as §6
inhibition [1],pIC50 [2],inhibition [3],pIC50 [4],inhibition [8],inhibition [9],inhibition [11],inhibition [12],inhibition [13],Compound,pIC50 [5],pIC50 [6],pIC50 [7],Activity [10] [%],Activity [14]
Active,4.99,Dose-dependent effect,4.96,Active,Active,Active,–,–,CCCCCCCCCCCCCCCCNC(=O)c1ccccc1O,5.24,4.95,4.20,50,–
–,–,–,4.35,–,–,–,Active,–,CCCCCCCCCCCCCCCCNC(=O)c1ccccc1,–,4.35,–,–,–
–,–,Dose-dependent effect,4.11,–,–,–,–,–,CCCCCCCCCCCCCCCCNC(=O)[C@@H](O)c1ccccc1,4.60,4.73,< 4.00,–,–
–,–,Dose-dependent effect,4.70,Active,–,–,–,Active,CCCCCCCCCCCCCCCCNC(=O)[C@H](O)c1ccccc1,4.55,4.60,5.46,–,–
–,–,–,< 4.00,–,–,–,–,–,CCCCCCCCCCCCCCCNC(=O)c1ccc2ccccc2c1,–,–,–,–,–
Active,5.02,Dose-dependent effect,4.42,Active,Active,Active,–,–,CCCCCCCCCCCCCCCCNC(=O)c1cc(O)ccc1O,5.15,5.14,–,80,–
Active,–,–,4.47,Active,Active,Active,Active,Active,CCCCCCCCCCCCCCCNC(=O)CCO,4.23,4.40,–,–,Active
–,–,Dose-dependent effect,4.01,–,–,–,–,–,CCCCCCCCCCCCCCCCNC(=O)c1ccncc1,4.12,4.29,4.38,–,–
